Measured values: ChEMBL document CHEMBL1131622, “(+/-)-trans-2-[3-methoxy-4-(4-chlorophenylthioethoxy)-5-(N-methyl-N- hydroxyureidyl)methylphenyl]-5-(3,4, 5-trimethoxyphenyl)tetrahydrofuran (CMI-392), a potent dual 5-lipoxygenase inhibitor and platelet-activating factor receptor antagonist” (J Med Chem, 1998)
“And” between values parts separate entries of the source, which are not always exact repeats. Equal values may be shown once.

Columns and labels:
[1] = organism: Homo sapiens; assay: (§1) Compound was evaluated for inhibiting production of LTB4 in calcium Ionophore (A23187) activated human whole blood.; format: functional; set-up: concentration or dose not given beside the values
Procedure, shortened: (§2)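 Heparinized human whole blood (1 mL) preincubated with compound in DMSO 15 min at 37 °C, then stimulated with A23187 (50 μM final) 30 min at 37 °C; plasma LTB4 measured by EIA. IC50 by regression; percent inhibition also reported at 3 μM.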

[2] = target: T1, Polyunsaturated fatty acid 5-lipoxygenase (Rattus norvegicus, UniProt P12527); assay: Inhibition of 5-lipoxygenase mediated conversion of [14C]arachidonic acid to leukotrienes in RBL-2H3 cells; format: cell-based
T1 sequence (P12527 whole entry): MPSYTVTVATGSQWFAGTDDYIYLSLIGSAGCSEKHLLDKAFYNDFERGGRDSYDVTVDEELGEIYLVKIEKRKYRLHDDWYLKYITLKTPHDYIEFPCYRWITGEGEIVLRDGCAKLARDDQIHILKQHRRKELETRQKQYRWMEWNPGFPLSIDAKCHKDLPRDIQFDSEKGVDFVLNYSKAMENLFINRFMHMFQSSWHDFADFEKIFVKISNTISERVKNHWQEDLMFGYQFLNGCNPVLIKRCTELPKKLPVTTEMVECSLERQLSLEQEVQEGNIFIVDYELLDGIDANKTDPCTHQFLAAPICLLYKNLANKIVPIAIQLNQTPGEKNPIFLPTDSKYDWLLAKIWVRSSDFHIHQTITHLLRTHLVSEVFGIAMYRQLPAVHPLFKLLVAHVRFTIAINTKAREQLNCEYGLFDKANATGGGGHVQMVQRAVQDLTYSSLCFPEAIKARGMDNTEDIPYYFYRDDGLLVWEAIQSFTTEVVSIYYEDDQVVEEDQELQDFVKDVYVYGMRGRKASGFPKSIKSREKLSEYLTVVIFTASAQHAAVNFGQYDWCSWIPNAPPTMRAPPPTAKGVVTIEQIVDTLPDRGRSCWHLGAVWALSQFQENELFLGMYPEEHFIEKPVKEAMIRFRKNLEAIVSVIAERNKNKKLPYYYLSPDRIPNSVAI
Procedure, shortened: (§3)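 Lysate plus compound (DMSO) in buffer with 0.1 M NaCl, 0.7 mM CaCl2, 20 min room temperature, then [14C]AA substrate mix 5 min 37 °C. Products extracted, resolved by silica TLC, autoradiography/densitometry; IC50 by regression.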

[3] = organism: Homo sapiens; assay: as §1; format: functional; procedure, shortened: as §2
[4] = tested on: Mus musculus; assay: In vivo inhibition against PAF induced hemoconcentration in mice at a concentration of 3 mg/kg; format: functional
Procedure, shortened: (§4)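 Mice given compound iv at 3 mg/kg in 0.5% DMSO saline, then PAF (10 μg, in 0.25% BSA/saline) iv by tail vein 15 min later. Tail blood taken 15 min after PAF for hematocrit; percent inhibition relative to vehicle control.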

[5] = tested on: Mus musculus; assay: In vivo inhibition against arachidonic acid induced ear Edema in mice at a concentration of 3 mg/kg; format: functional
Procedure, shortened: (§5)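 Compound given iv at 3 mg/kg in 0.5% DMSO saline 15 min before topical arachidonic acid (0.5 mg in acetone/pyridine/water 97:2:1) on both ears of mice. Sacrifice at 1 h; 7-mm ear punches weighed, edema as mean wet weight.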

[6] = target: Platelet-activating factor receptor (Homo sapiens, UniProt P25105); assay: Displacement of [3H]PAF from PAF receptor of human platelet membranes
Platelet-activating factor receptor, sequence (P25105 whole entry): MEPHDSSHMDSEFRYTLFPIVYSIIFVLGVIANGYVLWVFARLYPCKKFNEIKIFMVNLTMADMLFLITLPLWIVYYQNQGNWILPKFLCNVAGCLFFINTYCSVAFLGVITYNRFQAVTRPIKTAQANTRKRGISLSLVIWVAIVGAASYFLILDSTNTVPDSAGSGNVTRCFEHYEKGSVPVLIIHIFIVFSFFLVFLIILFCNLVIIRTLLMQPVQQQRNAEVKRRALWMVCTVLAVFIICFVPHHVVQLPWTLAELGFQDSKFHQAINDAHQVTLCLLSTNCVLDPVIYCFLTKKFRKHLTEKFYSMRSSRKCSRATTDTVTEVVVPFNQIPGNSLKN

[7] = target: T1, Polyunsaturated fatty acid 5-lipoxygenase; assay: 5-lipoxygenase inhibitory activity determined by measuring the conversion of [14C]arachidonic acid to leukotrienes in RBL-2H3 cell using thin-layer chromatography.; format: cell-based; procedure, shortened: as §3
[8] = Half-life was determined; format: ADME; settings: human
[9] = organism: Homo sapiens; assay: In vitro inhibition of LTB4 production in human whole blood; format: functional; procedure, shortened: as §2
[10] = tested on: Mus musculus; assay: (§6) In vivo activity against acute TPA-induced ear edema in mouse.; format: functional
Procedure, shortened: (§7)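 Mice, 8 per group, TPA in acetone (10 μL) applied topically to both ear surfaces with or without drug. Sacrifice at 6 h; punch biopsies weighed, MPO measured spectrophotometrically in homogenized tissue, histology also done; compared with maximal control.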

[11] = tested on: Mus musculus; assay: In vivo activity against arachidonic acid induced ear edema in mouse.; format: functional; procedure, shortened: as §5
[12] = tested on: Mus musculus; assay: In vivo activity against chronic TPA-induced ear edema in mouse.; format: functional
Procedure, shortened: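 Mice, 8 per group, TPA in acetone (10 μL) applied topically to both ears once a day every 2 days for 10 days. Drug applied topically twice daily over the last 3 days. Punch biopsies weighed; MPO measured spectrophotometrically; histology also done.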

[13] = tested on: Mus musculus; assay: as §6; format: functional; procedure, shortened: as §7; remark: listed apart in the source
[14] = In vivo activity against platelet activating factor (PAF)-induced hemoconcentration in mouse.; format: functional; procedure, shortened: as §4

Structure (SMILES) | Inhibition [1] [%] | IC50 [2] [nM] | IC50 [3] [nM] | inhibition in vivo at 3 mg/kg [4] [%] | inhibition in vivo at 3 mg/kg [5] [%] | IC50 [6] [nM] | other results
CC(c1cc2ccccc2s1)N(O)C(N)=O (stereo not drawn) [ZILEUTON] | 1 | – | – | – | – | – | –
CCCCN(O)C(=O)Nc1cc([C@@H]2CC[C@@H](c3cc(OC)c(OC)c(OC)c3)O2)cc(OC)c1OCCSc1cccc(Br)c1 (racemic) | – | 43 | 7500 | 28 | 40 | 22 | –
CCCCN(O)C(=O)NCc1cc([C@@H]2CC[C@@H](c3cc(OC)c(OC)c(OC)c3)O2)cc(OC)c1OCCSc1ccc(Cl)cc1 (racemic) | 26 | – | – | – | – | 167 | –
CCCCN(O)C(=O)Nc1cc([C@@H]2CC[C@@H](c3cc(OC)c(OC)c(OC)c3)O2)cc(OC)c1OCCS(=O)(=O)c1c(F)c(F)cc(F)c1F (racemic) | – | 520 | – | 50 | 12 | 285 | –
CC(C#Cc1ccc(Oc2ccc(F)cc2)o1)N(O)C(N)=O (stereo not drawn) | – | 298 | 100 | – | – | – | –
CCCCN(O)C(=O)Nc1cc([C@@H]2CC[C@@H](c3cc(OC)c(OC)c(OC)c3)O2)cc(OC)c1OCCC | – | – | 3500 | – | – | – | –
CCCCN(O)C(=O)Nc1cc([C@@H]2CC[C@@H](c3cc(OC)c(OC)c(OC)c3)O2)cc(OC)c1OCCSc1ccc(Cl)cc1 (racemic) | – | – | 6500 | 43 | 39 | 20 | IC50 [7]: 58 nM
CCCCN(O)C(=O)Nc1cc([C@@H]2CC[C@@H](c3cc(OC)c(OC)c(OC)c3)O2)cc(OC)c1OCCSc1c(F)c(F)cc(F)c1F (racemic) | 3 | 118 | – | 59 | 30 | 2 | –
CCCCN(O)C(=O)Nc1cc([C@@H]2CC[C@@H](c3cc(OC)c(OC)c(OC)c3)O2)cc(OC)c1OCCSc1ccc(Br)cc1 (racemic) | – | 19 | 1200 | – | – | 21 | –
COc1cc([C@@H]2CC[C@@H](c3cc(OC)c(OC)c(OC)c3)O2)cc(CNC(=O)N(C)O)c1OCCSc1ccc(Cl)cc1 (racemic) | – | 100 | 7800 | 56 | 46 | 10 | half-life [8]: 30 min; IC50 [9]: 7800 nM; ED50 [10]: 299 ug ear-1; ED50 [11]: 1.8 mg/kg; ED50 [12]: 552 ug ear-1 and 580 ug ear-1; ED50 [13]: 269 ug ear-1; ED50 [14]: 2.2 mg/kg
CCCCN(O)C(=O)Nc1cc([C@@H]2CC[C@@H](c3cc(OC)c(OC)c(OC)c3)O2)cc(OC)c1OCCS(=O)(=O)c1ccc(Br)cc1 (racemic) | 72 | – | – | 29 | 35 | 38 | –
CCCCN(O)C(=O)Nc1cc([C@@H]2CC[C@@H](c3cc(OC)c(OC)c(OC)c3)O2)cc(OC)c1OCCSc1ccccc1Br (racemic) | 48 | 33 | – | 34 | 26 | 23 | –
CCCCN(O)C(=O)Nc1cc([C@@H]2CC[C@@H](c3cc(OC)c(OC)c(OC)c3)O2)cc(OC)c1OCCSc1ccc(Cl)c(Cl)c1 (racemic) | 61 | 17 | – | 26 | 26 | 45 | –
CCCCN(O)C(=O)Nc1cc([C@@H]2CC[C@@H](c3cc(OC)c(OC)c(OC)c3)O2)cc(OC)c1OCCS(=O)(=O)c1ccccc1Br (racemic) | 19 | 161 | – | 60 | – | 25 | –
CCCCN(O)C(=O)Nc1cc([C@@H]2CC[C@@H](c3cc(OC)c(OC)c(OC)c3)O2)cc(OC)c1OCCSc1ccc(OC)cc1 (racemic) | 32 | 71 | – | 24 | 3 | 39 | –
